EBV LMP1 NFkB: EBV LMP1-driven NF-kappaB luciferase reporter inhibitors, primary screen, cell-based, luminescence, single point | LMP1-induced NF-kappaB luciferase reporter cells | actives 0.69% (n = 350,000) | inhibition, % at 12.5 µM; in the data active = inhibition above about 41%;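 also: 0% = neutral control wells and 100% = reference inhibitor control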
aSyn UTR inh: MLPCN primary screen, SNCA 5' untranslated region. inhibition, % (tested at 7.5 µM). alpha-synuclein 5'UTR reporter, inhibitor activity. actives 0.82% (n = 300,000); in the data active = inhibition above about 60%;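 also: H4 neuroglioblastoma cells stably carrying SNCA 5'UTR luciferase fusion; 0% = DMSO wells and 100% = positive control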
Shn3 inh set2: reduction of Shn3 3'UTR firefly luciferase signal, primary screen, Schnurri-3 inhibitor project, cell-based, Clone20 osteoblasts, set 2. AID 588674, 2011. actives 0.52% (n = 360,000). Clone20 osteoblast Shn3 3'UTR firefly luciferase, 24 h. inhibition, % at 12.5 µM;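 active = mean inhibition of at least 75% with every replicate also reaching 75%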;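 also: 0% = median of neutral control wells and 100% = pilot-screen positive control compound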
FN deposition inh: inhibitors of fibronectin matrix deposition, primary screen, AH1F cells, Alexa488-fibronectin fluorescence, plate reader | actives 0.086% (n = 350,000) | AID 743247, 2014 | inhibition, % at 12.6 µM | AH1F fibroblasts, overnight;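 active = mean inhibition across replicates of 30% or more, regardless of how many single replicates reach that level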;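 also: positive control wells lacked labelled fibronectin entirely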
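Schedule: 1 h cell adhesion before compound, then overnight fibronectin incubation; test system: AH1F fibroblast monolayer depositing Alexa488-labelled fibronectin into matrix; quantity: 10000 AH1F cells per well; probe or stimulus: fluorescent fibronectin at 24 nM final; signal: fluorescence, ex 485 nm, em 525 nm; evaluation: percent inhibition as loss of matrix-bound fibronectin fluorescence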
EWS-Fli block: EWS/Fli-driven NR0B1 reporter inhibitors, primary screen, A673 cells, NR0B1 luciferase, luminescence, MLPCN library. viability-normalised. inhibition, % at 12.6 µM. actives 0.67% (n = 350,000). AID 651661, 2012;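 active = mean inhibition of at least 50% after viability correction, with every replicate also passing that limit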;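 also: firefly luciferase signal divided by Alamar Blue viability fluorescence both relative to DMSO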
PAX8 inh HTS: inhibitors of PAX8-driven TPO luciferase reporter, primary screen, RMG-I cells, single concentration; actives 1.2% (n = 360,000); SteadyGlo, 24 h; inhibition, % at 12.6 µM;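 active = mean replicate inhibition at least 60% with every replicate also reaching 60%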;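 also: luciferase light reporting Pax8 driven TPO promoter activity; plate controls were median of neutral control wells for no effect and mitoxantrone controls for full effect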
* marks the source's active call; other numbers are inactive results; . = not tested or not shown; ! = not active in a repeat. Hits are enriched below; roughly 2.1% of the tested compounds scored in any of these assays.

SMILES	EBV LMP1 NFkB	aSyn UTR inh	Shn3 inh set2	FN deposition inh	EWS-Fli block	PAX8 inh HTS
CCOc1ccc(N)cc1	-0.4	.	-2.9	-0.7	2.0	-3.3
CN(C)[C@@H]1C(=O)C(C(N)=O)=C(O)[C@@]2(O)C(=O)C3=C(O)c4c(O)cccc4[C@@](C)(O)C3C[C@@H]12 (stereo partly specified)	-2.1	31.2	7.9	-10.8	3.2	9.9
CC(C)CCn1c(=O)c(C(=O)Nc2ccccc2S(N)(=O)=O)c(O)c2ccccc21	7.8	19.5	44.0	-9.1	.	69.3*
O=C(O)[C@@H]1[C@@H](CO)[C@@H]2Cn3c(ccc(-c4cccnc4)c3=O)[C@H]1N2S(=O)(=O)c1ccccc1F	.	.	.	.	-0.6	-1.6
COC(=O)C1C2CC[C@@H](CC1OC(=O)c1ccccc1)N2 (stereo partly specified)	90.3*	.	-14.6	.	.	.
CC(C)c1ccc(N2C(=O)NC(=O)/C(=C\C=C\c3ccco3)C2=O)cc1	.	-70.1	.	-0.2	73.7*	-1.5
FC(F)(F)CN1C[C@@H]2C(c3ccccc3)[C@H](C1)N2CC1CC1 (stereo partly specified)	.	.	.	-16.3	.	.
O=C(O)[C@@H]1[C@@H](CO)[C@@H]2Cn3c(ccc(C4=CCCCC4)c3=O)[C@H]1N2C(=O)Cc1ccccn1	.	.	.	6.5	0.4	5.3
Cc1nc2cc(-c3cccc(F)c3)nn2c(C)c1CCC(=O)N1CCC2(CC1)OCCO2	-3.3	77.4*	36.4	-22.0	.	9.5
CCCN1[C@@H]2Cn3c(ccc(-c4ccccc4)c3=O)[C@H]1[C@@H](C(=O)OC)[C@@H]2CO	.	.	.	.	0.4	-1.0
CCOc1ccc(-c2cc(C)[n+](CCO)c(-c3ccc(OCC)cc3)c2)cc1	-0.9	18.5	16.0	3.0	14.1	92.3*
COc1ccc(-c2ccc([C@@H]3[C@@H](CO)N4CCCCN(C(=O)Cc5ccccc5)C[C@H]34)cc2)cc1	.	.	.	.	.	119.3*
COc1cc2c(c(OC)c1OC)-c1ccc(O)c(=O)cc1[C@@H](N)CC2	-4.7	.	-6.0	.	5.4	.
COc1ccc(C#Cc2ccc([C@H]3[C@H](CO)N4CCCCN(C(=O)Cc5cccnc5)C[C@@H]34)cc2)cc1	.	.	.	.	-8.9	-1.0
CCOc1ccc(-c2cc(C)[n+](CCc3ccc(OC)c(OC)c3)c(-c3ccc(OCC)cc3)c2)cc1	10.5	44.4	19.2	7.8	51.1*	91.8*
O=C(Cc1cccnc1)N1CCCCN2[C@@H](CO)[C@@H](c3ccc(/C=C/c4ccccc4)cc3)[C@@H]2C1	.	.	.	.	2.5	6.5
COC(=O)[C@H]1[C@H](CO)[C@H]2Cn3c(ccc(-c4ccccc4)c3=O)[C@@H]1N2CC1CCOCC1	.	.	.	.	-4.3	0.3
O=C(Cc1ccccn1)N1CC2(C1)[C@@H](c1ccccc1)[C@@H](CO)N2Cc1ccccn1	.	.	.	.	0.3	-2.0
COC(=O)[C@H]1[C@H](CO)[C@H]2Cn3c(ccc(-c4ccccc4F)c3=O)[C@@H]1N2C(=O)C1CC1	.	.	.	.	0.7	0.9
C[CH2][Hg][S]c1ccccc1C(=O)O	-12.6	.	98.3*	26.3	46.6	109.5*
COC(=O)[C@H]1[C@H](CO)[C@H]2Cn3c(cccc3=O)[C@@H]1N2C(=O)C1CC1	.	.	.	.	0.1	.
O=C(Cc1ccccc1)N1CCCCN2[C@H](C1)[C@H](c1ccc(C#Cc3ccccc3)cc1)[C@@H]2CO	.	.	.	.	.	25.9
O=C(Cc1cccnc1)N1CCCCN2[C@H](C1)[C@H](c1ccc(C#CC3CCCC3)cc1)[C@@H]2CO	.	.	.	.	13.9	91.9*
CC(C)(C)c1cc([N+](=O)[O-])cc(C(C)(C)C)c1O	.	0.9	.	4.7	1.5	66.6*
O=C1NC(=O)N(Cc2ccccc2)C(=O)/C1=C/C=C/c1ccco1	-31.9	-296.5	58.7	0.9	64.7*	27.4
SMILES	EBV LMP1 NFkB	aSyn UTR inh	Shn3 inh set2	FN deposition inh	EWS-Fli block	PAX8 inh HTS
COC(=O)[C@@H]1[C@@H](CO)[C@@H]2Cn3c(ccc(C4=CCCC4)c3=O)[C@H]1N2Cc1ccccn1	.	.	.	.	-7.7	.
CN1C2CCC1CC(OC(=O)c1cccc(O)c1)C2 (stereo unspecified)	4.2	.	0.5	.	-6.6	.
CCCCn1c(=O)c(C(=O)Nc2ccccc2C)c(O)c2ccccc21	4.7	28.1	24.7	.	.	.
CC(=O)OC1CC[C@]2(C#N)[C@H]3CC[C@]4(C)[C@H](C5C=CC(=O)O5)CCC4(O)C3CCC2(O)C1 (stereo partly specified)	-26.2	85.4*	-14.4	-7.2	18.1	-18.0
COc1c(O)cc2c(c1OC)-c1ccc(OC)c(=O)cc1C(NC(C)=O)CC2 (stereo unspecified)	-2.6	.	9.1	-39.4	37.5	76.9*
COc1cc(/C=C(/C)[N+](=O)[O-])ccc1OCc1ccccc1Cl	-12.9	-133.7	96.0*	.	.	.
COC(=O)[C@H]1[C@H](CO)[C@H]2Cn3c(cccc3=O)[C@@H]1N2C(=O)C1CCC1	.	.	.	.	1.2	.
O=C(Cc1ccncc1)N1CCCCN2[C@H](C1)[C@H](c1ccc(C#Cc3ccccc3F)cc1)[C@@H]2CO	.	.	.	3.6	13.8	77.1*
CCCCC1(CCCC)C(=O)NC(=Nc2cccc(C)c2)NC1=O	-0.8	-0.1	-28.4	2.8	.	4.9
O=C1CN=C(c2ccc[nH]2)c2cc(Cl)ccc2N1	56.9*	11.5	-185.5	7.9	24.6	15.4
Cc1cc(-c2ccccc2)cc(-c2ccccc2)[n+]1CCc1ccccc1	9.5	4.0	75.9	7.5	41.7	84.9*
CC(=O)OC1C(O)C(C)OC(OC2C(OC(=O)C3CCC4C(C3)OC3(CC(OC(=O)/C=C/c5ccccc5)C(C)CO3)C43CO3)OC(C)C(O)C2OC(C)=O)C1O (stereo unspecified)	84.7*	.	96.5*	-0.8	36.3	104.0*
CCOC(=O)C1C(OC(=O)c2ccccc2)CC2CCC1N2C (stereo unspecified)	72.6*	.	0.4	.	-2.8	.
O=C(Cc1ccccn1)N1CCCCN2[C@@H](CO)[C@@H](c3ccc(-c4ccc(F)cc4)cc3)[C@@H]2C1	.	.	.	.	5.5	89.2*
COc1cc2c(cc1OC)-c1c3c(cc4c1[C@@H](C2)N(C)CC4)OCO3	-2.6	-4.6	-31.6	-0.4	1.5	-14.8
O=C(NN=Cc1ccc(N(CCCl)CCCl)cc1Cl)c1cccnc1	78.4*	.	6.4	2.4	24.3	-19.4
COC(=O)[C@@H]1[C@@H](CO)[C@@H]2Cn3c(ccc(C4=CCCCC4)c3=O)[C@H]1N2Cc1ccccc1OC	.	.	.	.	-2.9	7.0
COc1ccc(-c2ccc([C@H]3[C@@H](CO)N4CCCCN(C(=O)Cc5ccccc5)C[C@H]34)cc2)cc1	.	.	.	.	.	0.2
CC(C)c1ccc(N2C(=O)NC(=O)/C(=C\c3cnc(-c4ccccc4)nc3)C2=O)cc1	-2.8	-29.1	-22.8	.	.	.
